Results published in ChEMBL document CHEMBL1127319, “CNAD: a potent and specific inhibitor of alcohol dehydrogenase” (J Med Chem, 1994).
Values belong to the compound of their own block, whether it stands above or below them.

Tests used:
[1] = Michaelis-Menten constant against mammalian malate dehydrogenase (MDH)
How it was run: (§1)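 NAD is varied and the A340 increase from NADH formation is monitored (ε 6.22 mM-1 cm-1). Buffers differ by enzyme: ADH in 0.1 M phosphate, pH 8.0, with ethanol 1.2 mM; GDH in 0.1 M phosphate, pH 7.0, with 10 μM EDTA; LDH and MDH in 0.05 M Tris-HCl, pH 9.0. At least duplicate.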

[2] = test system: NC(=O)c1ccc[n+]([C@@H]2O[C@H](COP(=O)([O-])OP(=O)(O)OC[C@H]3O[C@@H](n4cnc5c(N)ncnc54)[C@H](O)[C@@H]3O)[C@@H](O)[C@H]2O)c1; experiment: Michaelis-Menten constant against mammalian glutamate dehydrogenase (GDH); how it was run: as §1
[3] = test system: NC(=O)c1ccc[n+]([C@@H]2O[C@H](COP(=O)([O-])OP(=O)(O)OC[C@H]3O[C@@H](n4cnc5c(N)ncnc54)[C@H](O)[C@@H]3O)[C@@H](O)[C@H]2O)c1; experiment: Michaelis-Menten constant against mammalian lactate dehydrogenase (LDH); details: Sus scrofa; how it was run: as §1

Glutamate dehydrogenase 1, mitochondrial (Bos taurus), P00366, sequence (P00366 whole entry): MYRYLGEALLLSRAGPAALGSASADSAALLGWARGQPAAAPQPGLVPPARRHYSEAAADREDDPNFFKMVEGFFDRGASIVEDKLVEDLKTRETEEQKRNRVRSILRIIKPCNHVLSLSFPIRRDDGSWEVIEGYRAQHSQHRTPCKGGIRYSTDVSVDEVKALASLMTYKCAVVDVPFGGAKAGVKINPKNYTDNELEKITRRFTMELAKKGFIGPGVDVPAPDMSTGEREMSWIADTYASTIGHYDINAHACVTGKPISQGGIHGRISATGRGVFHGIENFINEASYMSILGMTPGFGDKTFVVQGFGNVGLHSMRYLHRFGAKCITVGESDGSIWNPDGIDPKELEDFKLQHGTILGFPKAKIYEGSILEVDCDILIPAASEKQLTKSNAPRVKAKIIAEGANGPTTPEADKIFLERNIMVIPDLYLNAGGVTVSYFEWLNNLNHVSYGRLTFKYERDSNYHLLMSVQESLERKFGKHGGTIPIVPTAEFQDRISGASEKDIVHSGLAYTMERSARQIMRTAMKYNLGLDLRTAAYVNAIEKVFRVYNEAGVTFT

Km [1]: 32 µM
Compound: NC(=O)c1ccc[n+]([C@@H]2O[C@H](COP(=O)([O-])OP(=O)(O)OC[C@H]3O[C@@H](n4cnc5c(N)ncnc54)[C@H](O)[C@@H]3O)[C@@H](O)[C@H]2O)c1

Compound: Glutamate dehydrogenase 1, mitochondrial (Bos taurus), P00366
Km [2]: 30 µM

Compound: L-lactate dehydrogenase A chain (Homo sapiens) (from UniProt P00338)
Km [3]: 141 µM
